Laboratory results as given in PMC5935190 (Drug Design, Development and Therapy, 2018).
In brackets after ≈: the same amount, converted by molar mass. Entries after “also recorded” stand apart in the source; their conditions may differ.

Legend:
M. tuberculosis BioA = target: T1, M. tuberculosis BioA (Mycobacterium tuberculosis, UniProt P9WQ81); test: biochemical; type: biochemical
T1 sequence (P9WQ81 1-437): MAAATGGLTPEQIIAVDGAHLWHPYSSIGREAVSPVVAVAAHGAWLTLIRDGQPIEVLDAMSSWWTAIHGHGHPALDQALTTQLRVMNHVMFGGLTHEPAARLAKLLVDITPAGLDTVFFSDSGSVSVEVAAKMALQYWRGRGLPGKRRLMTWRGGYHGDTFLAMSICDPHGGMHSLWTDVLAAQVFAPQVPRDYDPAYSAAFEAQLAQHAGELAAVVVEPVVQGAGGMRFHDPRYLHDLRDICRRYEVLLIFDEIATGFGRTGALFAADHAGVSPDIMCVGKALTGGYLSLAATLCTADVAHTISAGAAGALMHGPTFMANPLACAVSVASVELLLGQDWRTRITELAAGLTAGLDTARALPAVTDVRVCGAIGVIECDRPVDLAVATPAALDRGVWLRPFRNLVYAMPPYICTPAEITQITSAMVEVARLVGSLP

M. tuberculosis H37Rv [1] = type: cell-based, Mycobacterium tuberculosis
M. tuberculosis H37Rv [2] = test: microbe, parasite or virus in culture; type: cell-based; conditions: Mycobacterium tuberculosis, read-out: MIC90 in Sauton's medium
[3] = test system: Chinese hamster ovary cell line (CHO); test: Cytotoxicity assay; type: cell-based; conditions: at 50 μg/mL
Procedure, shortened: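 CHO cells were grown in DMEM with 10% FBS and 1X antibiotic-antimycotic, then seeded at 1×10^4 cells per well. They were exposed to the test compound at 1 μg/mL to 200 μg/mL for 48 h. 0.01% resazurin dye was then added to measure cell viability.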

SMILES: O=C(O)c1ccc(C=NNC(=O)c2cccc3ccccc23)cc1 [Compound X21]
- Percent inhibition of BioA at 100 μg/mL (M. tuberculosis BioA): weak inhibition; also recorded: poor inhibition
- MIC90 (μM) for M. tuberculosis growth inhibition (M. tuberculosis H37Rv [1]): 7.86 µM
- MIC90 (μg/mL) for M. tuberculosis growth inhibition (M. tuberculosis H37Rv [1]): 2.5 µg/mL

SMILES: CC1(c2ccc(S(=O)(=O)c3ccccc3)cc2)OC(=O)C=CC1=O (stereo not shown) [Compound A65, 6-methyl-6-[4-(phenylsulfonyl)phenyl]-2H-pyran-2,5(6H)-dione]
- IC50 (M. tuberculosis BioA; IC50 (μM) BioA): 114 µM
- IC50 (M. tuberculosis BioA; IC50 (μg/mL) BioA, mean ± SD): 114 µM
- MIC90 (M. tuberculosis H37Rv [2]): 80 µg/mL (≈ 234 µM)
- Toxicity in CHO cell line [3]: moderate toxicity
